Hit rate of the full screen: of about 200,000 compounds, fewer than 10 were called active.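 The calls were made as follows: active = activation factor at least 2 at 20 µM; inactive = the rest.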 Not all results are given here.
These compounds were tested against Alkaline phosphatase, tissue-nonspecific isozyme (Homo sapiens) (UniProt P05186) (assay: TNAP activators at high phosphate acceptor level, primary screen, biochemical, luminescence, uHTS (AID 1136)). Conditions: purified TNAP, CDP-star luminescence, 1 M DEA, 30 min; at 20 µM; active compounds read high; 0 = EDTA background, 1 = DMSO-only activity.
Sequence of Alkaline phosphatase, tissue-nonspecific isozyme (Homo sapiens) (P05186 whole entry, looked up): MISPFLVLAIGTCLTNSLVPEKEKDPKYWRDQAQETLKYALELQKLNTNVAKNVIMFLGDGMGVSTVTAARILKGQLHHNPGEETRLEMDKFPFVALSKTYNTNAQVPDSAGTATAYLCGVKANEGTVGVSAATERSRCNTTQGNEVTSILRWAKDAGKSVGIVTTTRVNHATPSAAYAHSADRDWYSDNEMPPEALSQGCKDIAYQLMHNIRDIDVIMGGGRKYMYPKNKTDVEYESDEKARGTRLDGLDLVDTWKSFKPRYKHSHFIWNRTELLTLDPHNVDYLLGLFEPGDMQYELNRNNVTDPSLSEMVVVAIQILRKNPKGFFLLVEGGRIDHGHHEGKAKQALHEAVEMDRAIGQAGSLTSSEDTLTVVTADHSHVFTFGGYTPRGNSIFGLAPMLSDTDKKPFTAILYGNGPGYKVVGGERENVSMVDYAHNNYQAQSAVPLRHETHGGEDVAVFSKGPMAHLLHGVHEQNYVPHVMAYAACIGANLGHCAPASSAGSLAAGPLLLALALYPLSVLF
Summary of the method: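 system = human TNAP | amount = enzyme diluted 1/800 final | reagent = 100 µM CDP-star substrate | signal = luminescent substrate turnover signal | dosing = one dose, 20 µM | benchmarks = EDTA negative control, DMSO positive control | measure = activation factor | timing = 30 min reaction, room temperature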

Activation factor, active:
Cc1ccc(O)c(-c2cc(C(=O)NCc3ccccc3)[nH]n2)c1 2.3

Activation factor, inactive:
CCc1ccccc1NC(=S)N(CCN1CCCCCC1)Cc1ccco1 1
CCOc1ccc(C(=O)Nc2nccs2)cc1[N+](=O)[O-] 1
Cc1ccc(C(=O)NC(=S)Nc2ccc(N3CCOCC3)cc2)cc1 1
Cc1cccc(Nc2nc3c(S(=O)(=O)c4ccccc4)nnn3c3ccccc23)c1C 1.1
O=C(CN1CCN(Cc2ccc(F)cc2Cl)C1=O)NCc1cccs1 1.1
O=C(N/N=C/c1ccc(OCC2COCCO2)cc1)c1ccc(Br)cc1 (stereo unspecified) 1
COC(=O)COc1cccc2c(=O)n(CC(=O)NCCc3ccc(OC)c(OC)c3)ccc12 1
C/C=C(\C)C(=O)NCCN1C2=NC[C@H](Cc3ccc(O)cc3)N2C[C@@H]1Cc1ccc(OC)cc1 1.1
CCNC(=O)CC1C(=O)N(c2ccc(OC)cc2)C(=S)N1CCc1ccncc1 (stereo unspecified) 1
COc1ccc(N2CCN(C(=O)CNS(=O)(=O)c3ccc(C)c(C)c3)CC2)cc1 1.1
COc1ccc(-c2nn(-c3ccccc3)cc2CN2CCCO2)c(F)c1 1.1
CCN(CC)CCNC(=O)c1ccc(NS(=O)(=O)c2ccc3c(c2)OCCO3)cc1 1
Cc1cccc(C)c1NC(=O)Nc1ccccc1-n1ccnc1 1.1
Cc1ccccc1-c1n[nH]c(=S)n1/N=C/c1ccc(-c2ccccc2Br)o1 0.9
O=C(O/N=C(/c1ccccc1)c1ccncc1)c1ccccc1[N+](=O)[O-] 1.1
COCCCNC(=O)Cn1c(=O)n(Cc2ccccc2Cl)c(=O)c2cc(OC)c(OC)cc21 1
O=C(/C=C/c1c(F)cccc1Cl)Nc1nn[nH]n1 1
Cc1cc(C)cc(OCC(=O)Nc2ccc(S(=O)(=O)Nc3ccccn3)cc2)c1 1
Cc1ccc(S(=O)(=O)N2CCN(C(=O)c3cccs3)CC2)cc1 1
O=C(CC(=O)N/N=C\c1cccc(Cl)c1Cl)NCc1ccccc1 1
CC1=CC2=NC(=O)CC(C)(C(=O)N(CC(=O)NC(C)(C)C)Cc3ccccc3)N2C=C1 (stereo unspecified) 1.1
Clc1cccc(CN2COc3c(cc(Cl)c4cccnc34)C2)c1 1.1
CCOC(=O)c1ccccc1NC(=O)CSc1nc2ccccc2c(=O)[nH]1 1
CN(C)C(CNC(=O)c1ccc(S(=O)(=O)NCc2ccco2)cc1)c1ccccc1 (stereo unspecified) 1
Cc1nc([N+](=O)[O-])nn1C12CC3CC(CC(Br)(C3)C1)C2 1
CCC(C)(C)C1CCC(=NNC(=O)c2ccc(Br)o2)CC1 (stereo unspecified) 1.1
CCOC(=O)c1cccc(NC(=O)CCOc2ccccc2)c1 1
NC(=O)COc1ccc(C23CC4CC(CC(C4)C2)C3)cc1 1.1
Cc1ccc2[nH]c(C(=O)O)c(NC(=O)c3ccccc3[N+](=O)[O-])c2c1 1
Cc1ccc(S(=O)(=O)N(CC(=O)NN=C2CCN(C)CC2)c2ccc(F)cc2)cc1 1
CCN(CC)CCCNC(=O)c1ccc2c(=O)n(Cc3ccc4c(c3)OCO4)c(=S)[nH]c2c1 1
Cc1nnsc1C(=O)N/N=C/c1cccc(C(F)(F)F)c1 1
CC1CCCN(S(=O)(=O)c2ccc(N(C(=O)c3cnccn3)C(C(=O)NC3CCCCC3)c3cccs3)cc2)C1 (stereo unspecified) 0.9
COc1cc(OC)nc(S(C)(=O)=O)n1 1
COc1ccc(-c2[nH]ncc2CN(C)Cc2cccnc2)c(F)c1 1
CCCNS(=O)(=O)c1ccc(CCC(=O)N2CCCC2)cc1 1.1
COC(=O)c1ccc(C(NC(=O)OCc2ccccc2)/C(C)=C/[C@@H](C)C(=O)NCc2ccc(OC)c(OC)c2)cc1 (stereo partly specified) 1.1
O=C(Oc1cccc(O)c1)C1CCCCC1 1
CCOC(=O)C1(Cc2cccc(OC)c2)CCCN(S(=O)(=O)c2cccnc2)C1 (stereo unspecified) 1.1
CCOC(=O)c1sc(=NC(=O)/C=C/c2cccs2)n(C)c1C 1
CC(=O)Nc1ccc(/C=N/NC(=O)c2cccs2)cc1 1
O=C1CCC(CCC(=O)N2CCCC(C(=O)c3ccc(Cl)cc3)C2)=NN1 (stereo unspecified) 1.1
CN(C)S(=O)(=O)c1cccc(NC(=O)COC(=O)c2cc(=O)[nH]c(=O)[nH]2)c1 1
COc1ccc(C(=O)Nc2ccc(NC(=O)C(C)C)nc2)cc1 1.1
O=S(=O)(/N=C(/Nc1ccccc1)c1ccccc1)c1cccs1 1
COCC(C)NC(=O)COc1nncc2ccccc12 (stereo unspecified) 1.1
N=C1C(c2nc3ccccc3[nH]2)=C(O)CN1NC(=O)c1c[nH]c2ccccc12 1.1
CCN(C(=O)c1ccc(Br)cc1)c1ccccc1 1
COc1ccc(/C=N/NC(=O)c2ccncc2)cc1CN1CCCc2ccccc21 1
CCCCN1C(=O)c2ccc(C(=O)Nc3ccc(S(=O)(=O)N(C)C)cc3)cc2C1=O 1
CCN(CC(=O)NC1CCS(=O)(=O)C1)c1nc(-c2cccnc2)nc2ccccc12 (stereo unspecified) 1
CCCCC(CC)CNC(=O)C(=O)C1C(=O)Nc2ccccc21 (stereo unspecified) 1
Cc1ccc(C2(C(F)(F)F)N=C3Sc4cc(C)cc(C)c4N3C(=O)N2)cc1 (stereo unspecified) 1
O=S(=O)(Nc1ncccn1)c1ccc(NS(=O)(=O)c2cccc(Cl)c2Cl)cc1 1
CC(CC(=O)N1CCN(c2ccccc2)CC1)c1ccccc1 (stereo unspecified) 1
CN(C)S(=O)(=O)c1ccc2oc(SCC(=O)Nc3ccccc3F)nc2c1 1
COC(=O)C1CCN(CC(N)=O)CC1 1.1
Cn1cccc1/C=C1\SC(=O)N(CC(=O)Nc2ccc(F)cc2)C1=O 1.1
CC1(c2cccc([N+](=O)[O-])c2)CC(C)(C)N(C(=O)c2ccccc2)c2ccccc21 (stereo unspecified) 1
CCN(CCO)C(=S)Nc1cc(C(=O)OC)ccc1C(=O)OC 1
O=C1OC(/C=C/c2ccccc2)=NC/1=C/c1ccco1 1
CC1CCC(C(C)C)C(=O)/C1=C\c1ccc(NC(=O)CCC(=O)O)cc1 (stereo unspecified) 1.1
CC1(C)C2CCC1(C)C(OC(=O)c1ccc(O)cc1)C2 (stereo unspecified) 1.1
COc1ccc(Sc2nc(-c3ccccc3)ncc2OC)cc1 1
O=C(CCl)NNc1cccc(Cl)n1 1
Nc1nc(NC(=O)/C=C/c2ccccc2)nn1-c1ccccc1 1
COc1ccc(C(=O)NCC(=O)N/N=C/c2ccc([N+](=O)[O-])s2)cc1OC 0.9
COc1ccc(CNc2c(CO)cnc3c2cnn3C)cc1 1
CCC(C)NC(=O)Cn1nc(C(F)(F)F)c2c1CCC2 (stereo unspecified) 1.1
Cc1ccc(S(=O)(=O)CCC(=O)OCc2ccccc2)cc1 1
C=CCN(C(=O)c1cc(C)cc(C)c1)C1(C(=O)Nc2ccccc2)CCN(C(C)C)CC1 1
Cc1ccc(C)c2[nH]c(=O)c(CCNC(=O)c3cccs3)cc12 1
Cn1ncc(N2CCN(S(=O)(=O)c3ccc(Br)cc3)CC2)c(Cl)c1=O 1.1
Cc1ccccc1CC1(CO)CCCN(Cc2ccc3c(c2)OCCO3)C1 (stereo unspecified) 1.1
Cc1cccc(C)c1OCC(=O)NC(Cc1c[nH]c2ccccc12)C(=O)O (stereo unspecified) 0.9

From PubChem BioAssay AID1136 (Sanford-Burnham Center for Chemical Genomics, 2008)
